pPAFAH FP inh = inhibitors of human plasma PAF acetylhydrolase (pPAFAH). Q13093. recombinant pPAFAH, FP-rhodamine probe fluorescence polarization. inhibition, % at 3.39 µM. 330,000 compounds, 1.5% hits;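 active = inhibition above the mean inhibition across the screen plus 3 SD, cut at about 25% in these data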;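 note: inhibitors block binding of the rhodamine activity-based probe so polarization drops; 0% = enzyme with DMSO and 100% = wells lacking pPAFAH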
PAFAH1B3 inh = inhibitors of human PAFAH1B3 | inhibition, % at 3.39 µM | 340,000 compounds, 0.28% hits | Q15102 | recombinant PAFAH1B3, FP-rhodamine probe, fluorescence polarization;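 active = inhibition above the screen-wide average of all tested compounds plus 3 SD, cut at about 25% in these data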;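 note: 0% = enzyme with DMSO only and 100% = wells lacking PAFAH1B3 protein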
Target sequence (Q15102 whole entry, looked up): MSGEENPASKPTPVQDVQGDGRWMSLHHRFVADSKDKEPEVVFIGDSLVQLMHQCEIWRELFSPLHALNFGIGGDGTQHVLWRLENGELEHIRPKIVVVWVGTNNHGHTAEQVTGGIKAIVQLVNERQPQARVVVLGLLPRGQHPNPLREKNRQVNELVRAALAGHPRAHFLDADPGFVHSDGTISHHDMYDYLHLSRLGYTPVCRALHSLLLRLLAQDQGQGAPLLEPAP
HTRA1 inhibitor = blocks human HTRA1 serine peptidase. 340,000 compounds, 0.5% hits. inhibition, % at 5.96 µM. recombinant HTRA1, FP-rhodamine activity-based probe, fluorescence polarization. AID 504803; in the data active = inhibition above about 36%;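 note: 0% = enzyme with DMSO and 100% = wells lacking enzyme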
Target sequence (Q92743 whole entry, looked up): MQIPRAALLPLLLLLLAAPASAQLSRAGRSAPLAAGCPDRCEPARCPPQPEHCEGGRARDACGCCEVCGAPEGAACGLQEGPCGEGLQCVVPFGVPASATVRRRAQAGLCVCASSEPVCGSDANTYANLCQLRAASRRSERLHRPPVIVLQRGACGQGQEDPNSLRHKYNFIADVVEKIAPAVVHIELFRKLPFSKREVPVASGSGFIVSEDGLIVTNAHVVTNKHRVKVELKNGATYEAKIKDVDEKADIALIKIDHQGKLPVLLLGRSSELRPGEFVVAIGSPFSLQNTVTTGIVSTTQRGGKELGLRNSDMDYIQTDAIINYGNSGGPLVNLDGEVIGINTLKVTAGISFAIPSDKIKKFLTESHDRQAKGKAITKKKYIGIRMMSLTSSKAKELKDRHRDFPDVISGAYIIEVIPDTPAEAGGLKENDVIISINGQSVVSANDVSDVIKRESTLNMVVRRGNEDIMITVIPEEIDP
mABHD4 FP = ABHD4 (mouse) inhibition, primary FP screen. Q8VD66. purified mABHD4, FP-Rh probe fluorescence polarization. inhibition, % at 8.92 µM. 370,000 compounds, 0.54% hits. AID 720543;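 active = inhibition exceeding the mean over every tested compound plus 3 SD, cut at about 30% in these data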;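 note: 0% = plate median of compound wells and 100% = S159A mutant with DMSO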
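Test system: mouse ABHD4 enzyme, wild type. Reagent: FP-Rh fluorescent activity-based probe, added after compound pre-incubation. Timing: pre-incubation 45 min, probe exposure 60 min, at 25 °C. Technique: FP readout, ex 525 nm / em 598 nm. Benchmarks: high control S159A mutant with DMSO, low control median of compound wells.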
PAFAH2 inh = inhibitors of human PAFAH2; recombinant PAFAH2, FP-rhodamine activity probe, fluorescence polarization; inhibition, % at 3.39 µM; 340,000 compounds, 0.99% hits; AID 492956;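 active = inhibition above the mean over all tested compounds plus 3 SD, cut at about 30% in these data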;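 note: inhibitors block probe labeling of enzyme so polarization drops; 0% = enzyme with DMSO and 100% = wells lacking PAFAH2 protein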
PAFAH1B2 FP inh = inhibitors of human PAFAH1B2; inhibition, % at 3.39 µM; recombinant PAFAH1B2, FP-rhodamine activity probe, fluorescence polarization; AID 492953; 340,000 compounds, 1.2% hits;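 active = inhibition above the mean of all tested compounds plus 3 SD, cut at about 24% in these data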;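 note: 0% = enzyme with DMSO and 100% = wells lacking PAFAH1B2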
* hit, by the source's call; / = no result given. Sampled rows, rich in hits. Any-hit rate of the full collection: about 2.8%.

SMILES	pPAFAH FP inh	PAFAH1B3 inh	HTRA1 inhibitor	mABHD4 FP	PAFAH2 inh	PAFAH1B2 FP inh
O=S(=O)(c1ccc(Cl)cc1)N1CCN(c2ccc(N3CCOCC3)nn2)CC1	4.7	-2.1	2.9	5.5	-4.9	26.4*
CCc1ccccc1NC(=O)c1cc(C)nn1-c1ccccc1	/	/	/	-0.5	/	/
NNC(=O)c1oc2nc(-c3ccco3)cc(-c3ccco3)c2c1N	34.4*	/	/	21.1	/	/
Cc1noc(NS(=O)(=O)c2ccc(NC(=O)CSc3nc4ccccc4s3)cc2)c1C	0.4	7.2	-3.7	-7.4	5.9	28.1*
C=CCn1c(SCc2nc3sc(C(=O)O)c(C)c3c(=O)[nH]2)nnc1-c1ccccc1	3.3	7.0	7.5	-5.2	-7.8	-1.3
O=C(Nc1ccc2nsnc2c1)N1CCCCC1	4.5	-2.7	5.3	-2.0	7.1	1.0
O=C(O)c1cc(-n2nnnc2SCc2ccccc2F)ccc1Cl	1.2	2.2	-4.0	2.0	-0.4	0.7
O=C(SCc1c(O)c2ccccc2oc1=O)c1ccccc1	/	/	-7.4	-3.0	/	/
O=C(Nc1c(-c2ccc(F)c(F)c2)nc2ncccn12)C1CC1	/	/	/	3.8	/	/
Cc1ccc(C(=O)c2coc3ccc(O)c(Cl)c23)cc1	3.4	7.1	-7.6	-20.6	10.5	0.9
Cn1c(SCC(=O)N/N=C/C=C\c2ccco2)nc2ccccc21	10.2	0.7	0.0	8.3	7.4	-0.4
Cn1cc(C=C2C(=O)CC(C)(C)CC2=O)c2ccccc21	-1.6	3.5	0.9	-3.0	22.7	2.7
CCCCC(=O)N[C@H]1CC[C@@]23CCCN2C(=O)CCC[C@H]3[C@H]1C	/	/	/	1.5	/	/
O=C(O)c1cccc(-c2ccc(/C=c3/sc4nc5ccccc5n4c3=O)o2)c1	26.2*	26.0*	-4.6	15.2	21.4	15.1
C[C@@H]1COC(=O)[C@H](Cc2ccc(F)cc2)C/C=C\C[C@@H](CC(=O)NCCO)C(=O)N1	0.2	5.9	-1.4	-1.2	1.4	32.9*
COc1ccc(OC)c(S(=O)(=O)N2CCCC(c3noc(-c4ccc(C)cc4)n3)C2)c1 (stereo not drawn)	/	/	/	0.7	/	/
Cc1cccc(NC(=O)COC(=O)c2cccc3c2C(=O)c2ccccc2C3=O)c1C	30.6*	12.9	11.1	22.6	12.9	4.3
O=C(CCc1ccccc1)N[C@H]1[C@@H](OC(=O)c2ccco2)CCC[C@@]12C(=O)N(Cc1ccccc1)c1ccccc12	/	/	/	1.5	/	/
O=C(O)c1ccccc1N/N=C/C1=C(N2CCOCC2)C(=C\c2ccccc2)/CC1	19.8	5.7	12.5	29.4	21.6	7.1
COC(=O)[C@H](C(C)C)N(Cc1cn(CC2CCCCC2)nn1)S(=O)(=O)c1ccc(F)cc1Br	/	/	/	-1.8	/	/
O=C(O)c1ccccc1C(=O)NCCc1ccc(Cl)cc1	5.9	14.1	1.1	-4.8	6.8	29.6*
CCOC(=O)C1Nc2ccc(C)cc2C2C=CCC12 (stereo not drawn)	21.6	3.7	34.5	22.3	8.3	-0.6
CCNC(=O)COC(=O)C1CCN(S(=O)(=O)c2ccc3c(c2)OCCO3)CC1	8.4	4.6	2.7	-4.7	3.0	-0.8
COc1ccccc1N1CCN(CCN2C(=O)CC(=C3c4ccccc4-c4ccccc43)C2=O)CC1	29.0*	/	/	/	/	/
O=C(NCc1ccccc1Cl)O[C@H]1CC[C@@]23CCCN2C(=O)CCC[C@H]3C1	/	/	/	1.4	/	/
SMILES	pPAFAH FP inh	PAFAH1B3 inh	HTRA1 inhibitor	mABHD4 FP	PAFAH2 inh	PAFAH1B2 FP inh
CC(C)Cn1c(=O)cc(N2CCN(c3cccc(C(F)(F)F)c3)CC2)[nH]c1=O	/	/	/	0.9	/	/
Cc1cc(=O)[nH]c(SCC(=O)Nc2ccc(F)c(F)c2)n1	/	/	/	7.0	/	/
COCc1nnc(NC(=O)CCCOc2ccccc2)s1	34.4*	10.6	-6.3	-0.7	-1.6	2.5
O=[N+]([O-])c1cc([N+](=O)[O-])c2oc(-c3ccccc3)c(Br)c2c1O	/	28.5*	-40.8	/	45.8*	42.6*
Cc1ccc(SCC(=O)OCC(=O)N(C)CC(=O)Nc2ccccc2Cl)cc1C	34.4*	7.4	-4.9	18.9	-0.7	4.5
Cc1ccc(S(=O)(=O)/N=C2/C=C(C3C(=O)CC(C)(C)CC3=O)C(=O)c3ccccc32)cc1	7.6	10.2	-5.0	14.8	-1.5	1.5
CCn1c(=O)c2c(n3cnnc13)-c1ccccc1CC21CCCCC1	3.5	6.7	2.4	-3.5	-0.2	25.6*
CC1CCN(S(=O)(=O)c2nnc(NC(=O)c3ccccc3Br)s2)CC1	3.3	5.2	-3.8	0.8	3.1	27.8*
O=c1oc2ccc(Cl)cc2nc1/C=C(\O)c1cccs1	6.9	-1.1	2.8	32.0*	23.6	-0.9
Cc1ccc(-n2c(-c3ccc(Cl)cc3)n[nH]c2=S)c(C)c1	1.5	3.9	-4.0	-2.5	4.1	28.6*
CC(C)(C)[C@@H]1COC(=O)[C@H](Cc2ccc(F)cc2)C/C=C\C[C@@H](CC(=O)NCCO)C(=O)N1	2.5	3.6	5.1	1.6	-0.3	31.9*
COc1ccc(S(=O)(=O)Oc2cccc(/C=N/N=C3/NC(=O)C(CC(=O)O)S3)c2)cc1 (stereo not drawn)	6.4	9.5	2.3	3.5	5.3	28.4*
Cc1csc(=O)n1CCC(=O)OCC(=O)N(CC(C)C)c1c(N)n(Cc2ccccc2)c(=O)[nH]c1=O	26.5*	13.2	15.1	-6.9	-4.9	4.1
CC(C)C[C@@H]1COc2cc(Br)ccc2S(=O)(=O)N1Cc1cn(Cc2ccc(F)cc2)nn1	/	/	/	-3.9	/	/
S=c1[nH]nc(CCSCc2ccccc2)n1-c1ccccc1	4.4	8.1	-0.3	0.9	10.8	27.6*
Cc1ccc(S(=O)(=O)Nc2nc3ccccc3s2)cc1	6.2	8.7	-1.2	0.2	7.4	2.9
O=C(CCc1ccccc1)NNC(=O)Cc1ccc(Cl)cc1	9.1	8.8	-2.3	-2.6	12.7	24.6*
Cc1ccc(NC(=O)CCSCCC(=O)Nc2ccc(C)c(C)c2)cc1C	4.5	-7.9	-24.2	-2.6	-15.0	28.6*
C[C@H]1COC(=O)[C@H](Cc2ccc(F)cc2)C/C=C\C[C@@H](CC(=O)NCCO)C(=O)N1	2.8	14.5	8.4	3.1	2.9	12.4
O=C(O)CCCNc1cc(N2CCC3(CC2)OCCO3)c2noc3c2c1C(=O)c1ccccc1-3	75.5*	/	/	/	/	/
CCOc1cc2c(C#N)c(N3CCCC3)nc(N)c2c(N)n1	0.9	10.1	5.7	-0.8	-4.2	4.2
COc1ccc(-n2c(SCC(=O)NNC(=S)Nc3ccc(C)cc3)nnc2-c2ccccc2)cc1	/	/	/	5.7	/	/
CCOC(=O)CC[C@@H]1CC[C@]2(CCCN(C(=O)C(C)(C)C)C2)O1	/	/	/	4.3	/	/
